The text below walks through data of ChEMBL document CHEMBL4004830 (J Med Chem, 2017).

Activity calls are given as the source filed them. The rule behind the calls is not given here.

Series [1] deals with MV4-11. The experiment in a line: Cell cycle arrest in human MV4-11 cells assessed as accumulation at S phase at 0.04 uM after 24 hrs by propidium iodide staining based flow cytometry (reference value: 19.07%). Type of series: functional. For orientation: Flow cytometry measures light scatter and fluorescence of single cells or particles in a stream.
Series [2] concerns MV4-11. Briefly: Cell cycle arrest in human MV4-11 cells assessed as accumulation at G1 phase at 0.20 uM after 24 hrs by propidium iodide staining based flow cytometry (reference value: 61.01%). Format: functional.
Series [3] concerns MV4-11. The experiment in a line: Cell cycle arrest in human MV4-11 cells assessed as accumulation at S phase at 0.20 uM after 24 hrs by propidium iodide staining based flow cytometry (reference value: 19.07%). Format: functional.
In series [4] the test system is MV4-11. The experiment in a line: Cell cycle arrest in human MV4-11 cells assessed as accumulation at G1 phase at 0.40 uM after 24 hrs by propidium iodide staining based flow cytometry (reference value: 61.01%). Type of series: functional.
Series [5] has as its system MV4-11. The experiment in a line: Effect on total Rb protein levels in human MV4-11 cells at GI50 after 12 to 24 hrs by Western blot analysis. Type of series: cell-based. An outline of the steps: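 MV4-11 cells were treated for 12 or 24 h, then analysed by Western blot for Rb, including phospho-Ser780. β-Actin served as the loading control. Data are representative of two independent experiments.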
(A western blot detects proteins with antibodies after separation by electrophoresis.)

Series [6] deals with Serine/threonine-protein kinase 16 (Homo sapiens) (UniProt O75716). Briefly: Inhibition of human STK16 (11 to 305 amino acid residues) expressed in bacterial expression system at 1 uM in presence of [gamma-33P]-ATP […]. Summed up: (§1)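 Broad kinome panel of 369 kinases screened at 1 µM test concentration.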
For series [7], the target named is Cyclin-dependent kinase 4/cyclin D1 (Homo sapiens, UniProt P11802). Briefly: Inhibition of CDK4/cyclin D1 (unknown origin) in presence of [gamma-33P]-ATP […]. Format: protein-complex assay. The conditions noted are these: read-out: Ki(app).
Series [8] concerns the target Cyclin-dependent kinase 1/cyclin B1 (Homo sapiens) (UniProt P06493+P14635). Briefly: Inhibition of CDK1/cyclin B (unknown origin) in presence of [gamma-33P]-ATP […]. Format: protein-complex assay.
In another series the target is CDK9/cyclin T1 (Homo sapiens, UniProt P50750). Briefly: Inhibition of CDK9/cyclin T1 (unknown origin) in presence of [gamma-33P]-ATP […]. To be noted: read-out: Ki(app). Format: protein-complex assay.
The species entered for series [9] is Homo sapiens. The experiment in a line: Selectivity ratio of Ki for CDK2/cyclin A (unknown origin) to Ki for CDK4/cyclin D1 (unknown origin). Summed up: (§2)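 Apparent Ki for each CDK–cyclin complex (CDK4–cyclin D1, CDK6–cyclin D3, CDK2–cyclin A) calculated from the half-maximal inhibition (IC50) and that kinase's Km(ATP). The selectivity ratio is the CDK2 Ki divided by the CDK4 or CDK6 Ki.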

The species named for series [10] is Homo sapiens. Briefly: Selectivity ratio of Ki for CDK2/cyclin A (unknown origin) to Ki for CDK6/cyclin D3 (unknown origin). Summed up: as §2
Another series addresses Cytochrome P450 2D6 (Homo sapiens, UniProt P10635). The experiment in a line: Inhibition of CYP2D6 in human liver microsomes using dextromethorphan as substrate in presence of NADPH. Type of series: ADME. An outline of the steps:
(§3)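 Human liver microsomes with NADPH and isoform-specific probe substrate (midazolam CYP3A4, dextromethorphan CYP2D6, ethoxyresorufin CYP1A, tolbutamide CYP2C9, mephenytoin CYP2C19); IC50 reported in µM.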
Background: Liver microsomes are a subcellular fraction often used to study metabolism.

Another series has as its target Cytochrome P450 1A2 (Homo sapiens, UniProt P05177). Briefly: Inhibition of CYP1A2 in human liver microsomes using ethoxyresorufin as substrate in presence of NADPH. Type of series: ADME. Summed up:
as §3

Series [11] concerns the target Voltage-gated inwardly rectifying potassium channel KCNH2 (Homo sapiens, UniProt Q12809). Briefly: Inhibition of human ERG expressed in CHO cells by patch clamp electrophysiology. Format: cell-based. An outline of the steps:
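Cardiac toxicity assay in CHO cells expressing hERG; IC50 determined.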

A short description of series [12]: Apparent permeability co-efficient from apical to basolateral side in human Caco2 cells. Format: ADME, cell-based. To be noted: Caco-2. Summed up: (§4)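 Caco-2 monolayer assay measuring the apparent permeability coefficient (P_app, 10^-6 cm/s) in the A→B and B→A directions. Efflux ratio is the mean P_app B-A divided by the mean P_app A-B.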
Series [13] in a line: Apparent permeability co-efficient from basolateral to apical side in human Caco2 cells. To be noted: Caco-2. Type of series: ADME, cell-based. An outline of the steps:
as §4

A short description of series [14]: Efflux ratio of apparent permeability co-efficient from basolateral to apical side over apical to basolateral side in human Caco2 cells. Format: ADME, cell-based. The conditions noted are these: Caco-2. An outline of the steps: as §4
A short description of series [15]: Volume of distribution at steady state in albino Wistar rat at 5 mg/kg, iv up to 24 hrs by LC-MS/MS analysis. Format: ADME, organism-based. To be noted: in vivo, read-out: Vdss. Summed up: (§5)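 Single-dose pharmacokinetics in male animals: albino Wistar rats given 5 mg/kg IV or 20 mg/kg PO, and BALB/c mice given 2 mg/kg IV or 10 mg/kg PO.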
A short description of series [16]: Half-life in albino Wistar rat at 5 mg/kg, iv up to 24 hrs by LC-MS/MS analysis. To be noted: in vivo. Format: ADME, organism-based. Summed up: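 Single-dose pharmacokinetics in male albino Wistar rats, 5 mg/kg IV.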
Series [17] can be described thus: Tmax in albino Wistar rat at 20 mg/kg administered via oral gavage measured up to 24 hrs by LC-MS/MS analysis. Type of series: ADME, organism-based. The conditions noted are these: in vivo. Summed up:
as §5

Series [18] is described as follows: Oral bioavailability in albino Wistar rat at 20 mg/kg measured up to 24 hrs by LC-MS/MS analysis. Format: ADME, organism-based. To be noted: in vivo. Summed up: as §5
The nature of series [19]: Volume of distribution at steady state in BALB/c mouse at 2 mg/kg, iv up to 24 hrs by LC-MS/MS analysis. Format: ADME, organism-based. To be noted: in vivo, read-out: Vdss. Summed up:
as §5

The nature of series [20]: Cmax in BALB/c mouse at 2 mg/kg, iv up to 24 hrs by LC-MS/MS analysis. Details: dose 2 mg/kg, route intravenous. The conditions noted are these: in vivo. Type of series: ADME, organism-based.
The nature of series [21]: Tmax in BALB/c mouse at 10 mg/kg administered via oral gavage measured up to 24 hrs by LC-MS/MS analysis. To be noted: in vivo. Format: ADME, organism-based. Summed up: as §5
Series [22] is described as follows: Oral bioavailability in BALB/c mouse at 10 mg/kg measured up to 24 hrs by LC-MS/MS analysis. Format: ADME, organism-based. To be noted: in vivo. An outline of the steps: as §5
Series [23] relates to MV4-11. Briefly: Antitumor activity against human MV4-11 cells xenografted in nude BALB/c mouse assessed as median survival time at 100 mg/kg, po qd administered for 33 consecutive days and left untreated for another 50 days (reference value: 33 days). Format: functional.
In series [24] the test system is MV4-11. Briefly: Antitumor activity against human MV4-11 cells xenografted in nude BALB/c mouse assessed as tumor growth inhibition at 100 mg/kg, po qd administered for 33 consecutive days measured post last dose. The conditions noted are these: MV4-11, po, read-out: TGI. Type of series: functional.
In another series the test system is Mus musculus. Briefly: Toxicity in nude BALB/c mouse xenografted with human MV4-11 cells assessed as overt toxicity at 100 mg/kg, po qd for 33 consecutive days and left untreated for another 50 days. Format: organism-based. To be noted: in vivo, 1200 h.
The target of series [25] is LIM domain kinase 1 (Homo sapiens) (UniProt P53667). Briefly: Inhibition of full-length human LIMK1 (1 to 647 amino acid residues) expressed in bacterial expression system at 1 uM in presence of [gamma-33P]-ATP […]. Summed up: as §1
Series [26] addresses Dual specificity tyrosine-phosphorylation-regulated kinase 3 (Homo sapiens) (UniProt O43781). The experiment in a line: Inhibition of DYRK3 (unknown origin) at 1 uM in presence of [gamma-33P]-ATP […]. An outline of the steps: as §1

Cyclin-dependent kinase 1/cyclin B1 (Homo sapiens), sequence (P06493 whole entry, looked up): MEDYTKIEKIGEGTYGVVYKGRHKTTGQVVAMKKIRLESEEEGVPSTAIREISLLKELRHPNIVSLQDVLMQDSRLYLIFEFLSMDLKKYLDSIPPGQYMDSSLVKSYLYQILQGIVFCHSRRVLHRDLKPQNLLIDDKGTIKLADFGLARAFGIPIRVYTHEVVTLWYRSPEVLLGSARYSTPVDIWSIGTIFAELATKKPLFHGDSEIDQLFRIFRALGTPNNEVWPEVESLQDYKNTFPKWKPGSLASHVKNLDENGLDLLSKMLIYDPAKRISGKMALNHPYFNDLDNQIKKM
Cyclin-dependent kinase 1/cyclin B1 (Homo sapiens), sequence (P14635 whole entry, looked up): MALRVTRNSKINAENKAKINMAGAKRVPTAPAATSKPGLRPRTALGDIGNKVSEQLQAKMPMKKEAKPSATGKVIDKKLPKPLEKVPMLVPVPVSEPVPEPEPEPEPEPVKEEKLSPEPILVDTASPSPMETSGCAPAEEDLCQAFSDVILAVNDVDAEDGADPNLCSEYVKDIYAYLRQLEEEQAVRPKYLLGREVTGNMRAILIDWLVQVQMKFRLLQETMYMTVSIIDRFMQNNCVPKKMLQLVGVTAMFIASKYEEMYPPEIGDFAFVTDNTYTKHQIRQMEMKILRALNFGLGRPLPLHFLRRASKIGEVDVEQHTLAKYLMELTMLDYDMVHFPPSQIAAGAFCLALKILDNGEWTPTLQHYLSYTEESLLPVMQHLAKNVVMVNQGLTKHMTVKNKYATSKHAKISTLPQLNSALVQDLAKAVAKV
Serine/threonine-protein kinase 16 (Homo sapiens), sequence (O75716 whole entry, the tested form may be a part): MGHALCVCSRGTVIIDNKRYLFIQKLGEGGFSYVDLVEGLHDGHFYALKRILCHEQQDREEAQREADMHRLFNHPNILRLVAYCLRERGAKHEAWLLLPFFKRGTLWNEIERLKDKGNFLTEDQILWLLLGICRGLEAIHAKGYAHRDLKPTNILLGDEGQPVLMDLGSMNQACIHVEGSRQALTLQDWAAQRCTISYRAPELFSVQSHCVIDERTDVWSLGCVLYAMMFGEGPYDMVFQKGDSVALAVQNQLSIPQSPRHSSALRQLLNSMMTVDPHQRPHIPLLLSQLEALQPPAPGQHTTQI
Voltage-gated inwardly rectifying potassium channel KCNH2, sequence (Q12809 whole entry): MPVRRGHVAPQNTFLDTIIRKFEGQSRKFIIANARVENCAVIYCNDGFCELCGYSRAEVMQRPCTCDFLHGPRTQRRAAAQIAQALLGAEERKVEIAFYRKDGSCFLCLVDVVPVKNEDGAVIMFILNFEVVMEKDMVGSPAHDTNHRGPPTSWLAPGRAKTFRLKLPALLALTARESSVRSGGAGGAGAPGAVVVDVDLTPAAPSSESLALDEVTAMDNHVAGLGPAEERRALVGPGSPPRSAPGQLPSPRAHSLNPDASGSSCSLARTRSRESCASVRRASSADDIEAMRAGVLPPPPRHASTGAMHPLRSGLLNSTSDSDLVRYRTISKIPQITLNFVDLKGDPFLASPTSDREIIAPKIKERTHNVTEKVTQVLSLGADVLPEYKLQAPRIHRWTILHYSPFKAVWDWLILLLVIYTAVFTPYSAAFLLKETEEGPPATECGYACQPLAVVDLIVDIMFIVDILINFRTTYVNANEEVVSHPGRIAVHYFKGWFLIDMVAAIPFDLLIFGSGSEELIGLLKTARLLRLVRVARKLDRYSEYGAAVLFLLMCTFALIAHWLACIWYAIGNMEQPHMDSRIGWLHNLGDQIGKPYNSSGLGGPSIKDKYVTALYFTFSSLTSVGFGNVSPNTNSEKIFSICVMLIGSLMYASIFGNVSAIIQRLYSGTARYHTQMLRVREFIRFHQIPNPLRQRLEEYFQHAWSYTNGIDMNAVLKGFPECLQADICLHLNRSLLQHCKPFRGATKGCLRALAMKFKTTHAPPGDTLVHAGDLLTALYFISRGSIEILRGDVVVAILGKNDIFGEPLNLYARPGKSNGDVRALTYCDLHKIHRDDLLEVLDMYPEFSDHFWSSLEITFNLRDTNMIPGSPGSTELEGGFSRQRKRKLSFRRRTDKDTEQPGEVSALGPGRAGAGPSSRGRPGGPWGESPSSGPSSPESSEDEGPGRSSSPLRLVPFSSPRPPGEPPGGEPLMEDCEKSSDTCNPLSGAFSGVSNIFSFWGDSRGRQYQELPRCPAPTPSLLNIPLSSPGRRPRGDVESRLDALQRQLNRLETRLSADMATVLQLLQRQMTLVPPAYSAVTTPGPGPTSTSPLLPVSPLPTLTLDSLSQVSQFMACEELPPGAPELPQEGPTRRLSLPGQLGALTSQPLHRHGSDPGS
Cyclin-dependent kinase 4/cyclin D1, sequence (P11802 whole entry): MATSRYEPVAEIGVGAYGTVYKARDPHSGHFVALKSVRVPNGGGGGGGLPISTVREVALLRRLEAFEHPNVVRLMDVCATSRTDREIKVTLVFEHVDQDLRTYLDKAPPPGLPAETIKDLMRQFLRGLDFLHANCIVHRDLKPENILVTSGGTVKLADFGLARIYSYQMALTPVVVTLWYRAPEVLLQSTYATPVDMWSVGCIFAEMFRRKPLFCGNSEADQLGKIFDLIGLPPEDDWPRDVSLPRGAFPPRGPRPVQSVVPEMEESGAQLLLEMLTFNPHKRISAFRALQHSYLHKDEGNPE
Cyclin-dependent kinase 4/cyclin D1, sequence (P24385 whole entry, further chain): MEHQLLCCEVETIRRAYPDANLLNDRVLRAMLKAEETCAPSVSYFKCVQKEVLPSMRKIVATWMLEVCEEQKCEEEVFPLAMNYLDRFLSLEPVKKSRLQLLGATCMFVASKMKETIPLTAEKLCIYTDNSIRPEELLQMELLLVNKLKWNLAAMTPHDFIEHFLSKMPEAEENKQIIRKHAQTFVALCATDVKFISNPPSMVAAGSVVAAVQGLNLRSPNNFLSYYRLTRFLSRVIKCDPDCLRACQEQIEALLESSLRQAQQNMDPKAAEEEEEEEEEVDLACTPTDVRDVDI
Cytochrome P450 2D6, sequence (P10635 whole entry, canonical isoform): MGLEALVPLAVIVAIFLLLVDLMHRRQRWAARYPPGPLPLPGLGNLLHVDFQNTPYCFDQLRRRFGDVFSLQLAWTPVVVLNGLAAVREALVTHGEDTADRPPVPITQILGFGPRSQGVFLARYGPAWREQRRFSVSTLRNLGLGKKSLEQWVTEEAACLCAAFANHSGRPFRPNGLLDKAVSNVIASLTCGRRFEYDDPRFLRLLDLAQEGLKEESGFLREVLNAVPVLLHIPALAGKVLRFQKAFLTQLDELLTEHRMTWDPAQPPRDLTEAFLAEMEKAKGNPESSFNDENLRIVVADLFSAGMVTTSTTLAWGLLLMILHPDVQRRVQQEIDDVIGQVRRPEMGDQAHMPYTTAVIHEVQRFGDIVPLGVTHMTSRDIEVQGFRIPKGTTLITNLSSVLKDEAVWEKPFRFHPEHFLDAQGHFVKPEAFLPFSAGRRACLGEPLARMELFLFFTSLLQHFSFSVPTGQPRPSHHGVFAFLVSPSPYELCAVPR
Dual specificity tyrosine-phosphorylation-regulated kinase 3 (Homo sapiens), sequence (O43781 whole entry): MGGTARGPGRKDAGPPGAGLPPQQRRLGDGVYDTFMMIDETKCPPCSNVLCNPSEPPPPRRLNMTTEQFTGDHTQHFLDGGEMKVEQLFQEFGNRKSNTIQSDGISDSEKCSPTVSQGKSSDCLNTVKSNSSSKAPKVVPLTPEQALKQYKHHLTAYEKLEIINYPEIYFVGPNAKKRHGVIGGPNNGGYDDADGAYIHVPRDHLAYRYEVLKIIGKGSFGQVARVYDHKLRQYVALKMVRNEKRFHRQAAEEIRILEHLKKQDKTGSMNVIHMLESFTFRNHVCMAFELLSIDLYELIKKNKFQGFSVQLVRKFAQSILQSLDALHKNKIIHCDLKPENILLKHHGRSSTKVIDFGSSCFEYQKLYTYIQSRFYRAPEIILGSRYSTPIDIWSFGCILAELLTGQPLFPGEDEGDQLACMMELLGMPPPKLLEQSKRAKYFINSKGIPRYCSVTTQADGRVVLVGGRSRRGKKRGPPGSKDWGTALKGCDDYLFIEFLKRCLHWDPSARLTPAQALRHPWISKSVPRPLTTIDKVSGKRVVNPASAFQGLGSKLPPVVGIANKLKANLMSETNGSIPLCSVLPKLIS
CDK9/cyclin T1, sequence (O60563 whole entry): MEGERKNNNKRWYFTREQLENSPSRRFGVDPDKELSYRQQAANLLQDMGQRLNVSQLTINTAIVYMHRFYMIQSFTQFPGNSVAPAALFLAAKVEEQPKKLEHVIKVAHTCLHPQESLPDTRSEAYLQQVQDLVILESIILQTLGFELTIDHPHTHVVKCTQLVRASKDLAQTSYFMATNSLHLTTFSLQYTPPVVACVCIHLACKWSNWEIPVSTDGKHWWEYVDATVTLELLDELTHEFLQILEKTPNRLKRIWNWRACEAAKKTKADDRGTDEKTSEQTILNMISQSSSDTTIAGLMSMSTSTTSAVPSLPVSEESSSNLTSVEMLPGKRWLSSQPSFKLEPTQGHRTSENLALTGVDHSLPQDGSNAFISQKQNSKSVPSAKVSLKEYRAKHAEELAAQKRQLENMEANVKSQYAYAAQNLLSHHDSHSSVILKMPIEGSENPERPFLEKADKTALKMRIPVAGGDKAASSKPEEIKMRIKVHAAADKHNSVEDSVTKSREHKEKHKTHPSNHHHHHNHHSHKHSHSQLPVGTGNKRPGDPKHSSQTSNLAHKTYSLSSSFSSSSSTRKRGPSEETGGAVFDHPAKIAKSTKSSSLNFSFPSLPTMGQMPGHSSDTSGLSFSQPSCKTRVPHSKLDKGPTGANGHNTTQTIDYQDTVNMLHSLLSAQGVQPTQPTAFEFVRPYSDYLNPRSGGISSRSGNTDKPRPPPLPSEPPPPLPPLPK
CDK9/cyclin T1, sequence (P50750 whole entry): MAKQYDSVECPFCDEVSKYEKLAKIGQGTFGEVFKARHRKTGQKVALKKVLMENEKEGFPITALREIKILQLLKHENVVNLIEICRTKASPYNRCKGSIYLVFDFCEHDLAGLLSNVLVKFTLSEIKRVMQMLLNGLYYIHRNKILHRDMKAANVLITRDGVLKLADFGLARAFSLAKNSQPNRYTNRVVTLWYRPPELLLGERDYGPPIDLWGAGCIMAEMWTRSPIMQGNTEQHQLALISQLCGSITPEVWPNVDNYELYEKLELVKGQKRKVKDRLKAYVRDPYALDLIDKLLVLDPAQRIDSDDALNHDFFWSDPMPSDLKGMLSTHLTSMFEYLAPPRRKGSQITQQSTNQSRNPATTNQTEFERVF

Regarding `CC(=O)c1c(C)c2cnc(Nc3ccc(N4CCNCC4)cn3)nc2n(C2CCCC2)c1=O` [PALBOCICLIB], the Activity with MV4-11 [1] is on record as 15.52%; in the series on MV4-11 [2] it was 80.66%; with MV4-11 [3], 9.33%; in the series on MV4-11 [4], 85.35%; in the series with MV4-11 [5], “Toxic”.
What is called IC50 is the concentration at which inhibition is half-maximal. Broadly, the Papp A→B is how fast a substance crosses the layer from the apical side. A word on the Papp B→A: it is the apparent permeability from the basolateral to the apical side of a cell layer. What is called efflux ratio is a quotient of directional permeabilities that is used to spot active efflux. As a reminder, the half-life is how long it takes for the measured level to halve. Higher therefore signals slow loss. In general, Tmax refers to the time from dosing to the highest level. The bioavailability is dose-corrected exposure relative to a reference, in per cent. In general, Cmax refers to the highest concentration seen after dosing. Consider `Cc1nc(NC2CCCC2)sc1-c1ccnc(Nc2ccc(N3CCOCC3)cn2)n1`, for which the inhibition result in [6], in [25] and in series [26] was “Active” in each case. Further, the Ki in series [7] was 0.004 µM; on CDK9/cyclin T1, more than 5 µM. For the same compound, the “Ki(app)” value in series [8] is “inactive”. Moreover, the Ratio Ki is more than 1200 in the series filed under Homo sapiens [9] and 156 in the series filed under Homo sapiens [10]. Further, the IC50 at Cytochrome P450 2D6 is more than 25 µM; on Cytochrome P450 1A2, more than 25 µM; in series [11], more than 10 µM. Further, the Papp A→B in [12] stood at 10.1 ×10⁻⁶ cm/s. Besides, in [13], the Papp B→A is 3.98 ×10⁻⁶ cm/s. Besides, the efflux ratio in [14] was 0.396 to 4. The Vd in series [15] came out at 1.5 L/kg; in series [19], 5.6 L/kg. In series [16], this compound had a half-life of 4.2 h. Further, the figures for the Tmax in series [17] and in series [21] were 3.7 h and 2 h, respectively. Also, the bioavailability is 25.1 to 27% in [18] and 100% in [22]. Further, the Cmax in [20] came out at 2300 nM. Moreover, the MST in the series with MV4-11 [23] turned out to be 55 days. In addition, the inhibition in vivo at 100 mg/kg with MV4-11 [24] was found to be 76%. The Activity result in the series on Mus musculus is given as “Non-Toxic”.
